Screening results: PubChem, several laboratories
VIM-2 inh: VIM-2 metallo-beta-lactamase inhibitors, primary screen, biochemical, epi-absorbance readout, Pseudomonas aeruginosa enzyme; inhibition, % at 5.6 µM; 290,000 compounds, 0.89% hits; purified VIM-2, nitrocefin hydrolysis, epi-absorbance fluorescence;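 active = inhibition above the mean of all tested compounds plus 3 SD, cutoff set per screening run, cut at about 7.5% in these data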;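 note: red hydrolysis product quenches plate fluorescence so inhibitors raise well fluorescence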
HCV NS3 hel inh: inhibitors of HCV NS3 helicase, primary screen, biochemical, Cy5 molecular beacon fluorescence | Hepatitis C virus NS3 helicase | NS3 helicase DNA unwinding | inhibition, % at 10.9 µM | 290,000 compounds, 0.56% hits | AID 1800, 2009;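 active = inhibition above the mean of all tested compounds plus 3 SD, set per campaign, cut at about 35% in these data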
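Control set: DMSO versus 110 µM thioflavine S; Material: NS3 helicase fragment of HCV; Measured by: Cy5 fluorescence at 0 and 60 min, beacon hairpin quenching; Read-out basis: percent inhibition from t60/t0 fluorescence ratio; Times: reaction time 60 min, 25 °C; Repeats: single replicate; Compound dosing: single dose, 10.9 µM nominal final, DMSO 0.8% final.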
SUMO HTRF inh: inhibitors of in vitro SUMOylation cascade, primary screen, biochemical, HTRF, uHTS | SUMO-conjugating enzyme UBC9 (Homo sapiens), P63279 | HTRF SUMOylation assay, SAE1/SAE2 + UBC9 | inhibition, % at 35 µM | 290,000 compounds, 0.36% hits; in the data active = inhibition above about 50%, passing the limit was not always enough
Target sequence (P63279 whole entry, looked up): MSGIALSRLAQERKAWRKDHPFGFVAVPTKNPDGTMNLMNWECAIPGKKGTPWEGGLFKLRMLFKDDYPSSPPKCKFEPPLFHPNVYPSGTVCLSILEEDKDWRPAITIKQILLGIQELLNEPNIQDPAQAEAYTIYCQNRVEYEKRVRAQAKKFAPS
PHOSPHO1 inh: PubChem AID 1565 | Phosphoethanolamine/phosphocholine phosphatase (Homo sapiens), Q8TCT1 | recombinant PHOSPHO1, absorbance phosphatase assay | inhibition, % at 13.3 µM | 290,000 compounds, 1.1% hits; in the data active = inhibition above about 60%
Target sequence (Q8TCT1 whole entry, looked up): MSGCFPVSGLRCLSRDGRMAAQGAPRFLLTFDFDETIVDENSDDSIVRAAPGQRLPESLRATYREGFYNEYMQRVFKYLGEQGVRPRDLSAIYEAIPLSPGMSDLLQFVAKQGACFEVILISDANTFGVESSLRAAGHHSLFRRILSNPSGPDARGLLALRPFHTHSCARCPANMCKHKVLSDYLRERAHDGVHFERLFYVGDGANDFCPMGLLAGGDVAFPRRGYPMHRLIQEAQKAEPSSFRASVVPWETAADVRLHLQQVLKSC
IMP-1 inh: IMP-1 metallo-beta-lactamase inhibitors, primary screen, biochemical, epi-absorbance readout, Pseudomonas aeruginosa enzyme | purified IMP-1, nitrocefin hydrolysis, epi-absorbance fluorescence | inhibition, % at 5.6 µM | 290,000 compounds, 0.45% hits;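 active = inhibition above the mean plus 3 SD of all compounds in the same screening run, cut at about 4.5% in these data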
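Test system: recombinant IMP-1 enzyme, purified / Medium: HEPES buffer pH 7.1 with ZnSO4 and Brij 35 / Doses: single dose, 5.6 µM / Times: 25 °C, 15 min preincubation, 25 min reaction / Detection: Epi-absorbance via hydrolysed-nitrocefin quenching of white-plate fluorescence, 480/530 nm, EDTA stop / Evaluation: percent inhibition from optical density relative to buffer-blank wells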
core dimer inh: inhibitors of HCV core protein dimerization, primary screen, biochemical, TR-FRET, high-throughput; TR-FRET GST/Flag-core106 dimerization, 1536-well; inhibition, % at 5 µM; 300,000 compounds, 0.33% hits; AID 1899, 2009;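 active = inhibition above the mean of all tested compounds plus 3 SD, set per screening campaign, cut at about 45% in these data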
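Assay system: tagged HCV core106 pair (GST and Flag); medium: KF-containing HEPES buffer, pH 7.45, DTT, CHAPS, BSA; also added: Eu donor and XL665 acceptor anti-tag antibodies; dosing: 5 µM single dose; timing: compound-protein-antibody incubation 4 h at 22.5 °C; signal: TR-FRET 671 and 617 nm emission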
Large screens that a line does not name were inactive. An excerpt weighted towards active compounds, which were near 3.1% of everything screened.

CCc1cc(CNC(=O)c2ccc(OC)c(OC3CCN(C(C)C)CC3)c2)on1	none
O=C(NCc1ccccc1)C1=C[C@@H](c2ccc(Br)cc2)C[C@@H](OCCCCO)O1	none
CCOCCCNc1c2c(nc3cc(-c4ccc(F)cc4)nn13)CCC2	none
O=C(c1cc(Cl)nc2ccccc12)N1CCN(S(=O)(=O)c2ccccc2[N+](=O)[O-])CC1	IMP-1 inh 4.5
N=c1c(S(=O)(=O)c2ccccc2)cc2c(=O)n3ccccc3nc2n1Cc1cccnc1	none (no result: VIM-2 inh, HCV NS3 hel inh, SUMO HTRF inh, PHOSPHO1 inh, IMP-1 inh)
COc1ccccc1C(CNc1ncnc2sc(C)c(C)c12)N(C)C (stereo unspecified)	none
CCC(C)c1ccccc1NC(=O)C(C)OC(=O)CN1C(=O)NC(C)(C)C1=O (stereo unspecified)	none (no result: VIM-2 inh, HCV NS3 hel inh, SUMO HTRF inh, PHOSPHO1 inh, IMP-1 inh)
CN(C)c1ccc(NC(=O)CSc2nnc(-c3cccs3)n2Cc2ccco2)cc1	PHOSPHO1 inh 90
CCc1ccc(Nc2n[n+](-c3ccccc3)c(-c3ccc(N(CC)CC)cc3)s2)cc1	IMP-1 inh 7.9
Cc1ccc(-n2c(O)c(C=Nc3ccccc3-c3n[nH]c(=S)[nH]c3=O)c3ccccc3c2=O)c(C)c1	SUMO HTRF inh 53.3
CCc1ccc(CNC(=O)Cc2ccc(NC(=O)C3=C(C)OCCS3)cc2)cc1	PHOSPHO1 inh 65
CSc1nnc(NC(=O)CCc2ccccc2)s1	PHOSPHO1 inh 82
CC1(C)Cc2c(cnn2-c2ccc(F)cc2)C(NC(=O)c2ccc(=O)oc2)C1 (stereo unspecified)	PHOSPHO1 inh 61.0
COc1ccc(CCNC(=O)c2cc3c(=O)n4ccccc4nc3n(CC3CCCO3)c2=N)cc1OC (stereo unspecified)	none
COc1ccc(C(=O)Oc2ccc3ccc(=O)oc3c2)cc1	none
CCN1CCN(c2nc(-c3ccccc3Cl)nc3ccccc23)CC1	none
CN(C)c1ccc(N=c2sc3ccccc3n2C)cc1	PHOSPHO1 inh 94
COc1cccc(-c2nc(N3CCCCC3C)c3ccccc3n2)c1O (stereo unspecified)	none
COc1ccc(C(=O)c2coc(-c3ccccc3C(=O)O)c2C(=O)O)cc1	none
COc1ccc(C(=O)NC2CC2)cc1OC1CCN(Cc2ccc(F)cc2Cl)CC1	none
COc1ccc(C2C(C(=O)c3cccs3)=C(O)C(=O)N2c2cccc(C)n2)cc1 (stereo unspecified)	none
COc1cc(C(=S)N2CCCC2)cc(OC)c1O	PHOSPHO1 inh 76
O=C(CSc1nnc(Nc2ccccc2F)s1)NCc1ccco1	PHOSPHO1 inh 87 (no result: core dimer inh)
CCOC(=O)C1(Cc2ccccc2)CCCN(CCCn2cccn2)C1 (stereo unspecified)	PHOSPHO1 inh 64
O=S(=O)(c1ccc2nc(N3CCN(c4ccccc4)CC3)ccc2c1)N1CCCCC1	none
c1ccc2[nH]c(CSc3nc4ccccc4s3)nc2c1	none
COc1cccc2c1C(=O)c1c(O)c3c(c(O)c1C2=O)C[C@@](O)(C(C)=O)C[C@@H]3O[C@H]1C[C@H](N)[C@H](O)[C@H](C)O1	VIM-2 inh 19 (no result: core dimer inh)
CCOC(=O)c1c(S(=O)(=O)NCC(=O)Nc2cccc(C)c2)c(C)n(C)c1C	PHOSPHO1 inh 70 (no result: SUMO HTRF inh)
CCN(CC)c1ccc(-c2sc(Nc3ccccc3)n[n+]2-c2ccc(F)cc2)cc1	IMP-1 inh 5.0
COc1ccc(C(=O)O)nc1C	none
Cc1cc(C)c2cc(C(=O)Nc3ccccc3)[nH]c2c1	none
CC(=O)Nc1ccc(N=Cc2nc(-c3ccc(C)cc3)oc2O)cc1	core dimer inh 65.5
O=[N+]([O-])c1ccc(-n2cccn2)c(-c2nn[nH]n2)c1	none
COc1cccc(/C=N/NC(=O)C(=O)N/N=C/c2cccc(OC)c2O)c1O	SUMO HTRF inh 71 (no result: core dimer inh)
CCC(=O)NC1=C(NC(C)c2ccccc2)C(=O)c2ccccc2C1=O (stereo unspecified)	none
CCOc1cc(/C=N/Nc2ccccc2Cl)ccc1OCC(=O)O	HCV NS3 hel inh 53
O=C(CSc1nnc(-c2ccc(Cl)cc2)n1Cc1ccco1)c1cccs1	core dimer inh 47
Cc1cccc(/N=C/c2c(O)ccc3oc4c(c23)CCCC4)n1	none
CCn1c(SCC(=O)Nc2ccc(N(C)C)cc2)nnc1-c1cccc(C)c1	PHOSPHO1 inh 79
O=C(c1nn2c(C(F)(F)F)cc(-c3ccccc3)nc2c1Cl)N1CCN2CCCC2C1 (stereo unspecified)	VIM-2 inh 9.1 (no result: PHOSPHO1 inh, core dimer inh)
COC(=O)c1sccc1NC(=O)Cn1nnc(-c2ccccc2C)n1	none
Cc1ccc(C(=O)NC2(O)C(=O)c3ccccc3C2=O)cc1C	none (no result: SUMO HTRF inh)
CC(=O)NC1=NN(C(C)=O)C2(S1)C(=O)N(CC(C)C)c1ccc(C)cc12 (stereo unspecified)	none
CC1CCN(c2ccccc2NC(=S)NC(=O)C(C)(C)C)CC1	IMP-1 inh 6.3
CC(C)C(=O)N(c1ccc2oc(=O)sc2c1)S(=O)(=O)c1ccccc1	PHOSPHO1 inh 92
Cc1ccc2nc3sc(C(=O)NCc4ccco4)c(N)c3cc2c1	core dimer inh 53
CCn1c(COc2cccc(C)c2C)nnc1SCC(=O)N1CCN(c2ccc(OC)cc2)CC1	PHOSPHO1 inh 74
Cc1nn(CCc2n[nH]c(=S)n2-c2ccc(F)cc2)c(C)c1[N+](=O)[O-]	PHOSPHO1 inh 94
CCN(CC)c1ccc2c(c1)OC(N)=C(C#N)C2c1cccnc1 (stereo unspecified)	IMP-1 inh 9.6
COC(=O)Cc1c(C)nc2nc(NCc3ccccc3OC)[nH]n2c1=O	none
CC(C)CC(=O)NC(=S)Nc1ccccc1C(=O)Nc1ccccc1	IMP-1 inh 12
O=C(NCc1ccccc1)C1=C[C@@H](c2ccccc2)C[C@@H](OCc2ccc(CO)cc2)O1	none
O=C(NNC1CC(=O)N(c2ccc(Cl)cc2)C1=O)c1ccccn1 (stereo unspecified)	none
COc1ccc(C)cc1NC(=O)C1CCN(S(=O)(=O)c2ccc3c(c2)C(C)(C)C(=O)N3C)CC1	none
O=C(O)/C=C\c1cccc(-n2nnnc2SCc2ccccc2F)c1	none
CCN(CC(=O)Nc1ccc(NC(C)=O)cc1)CC(=O)Nc1ccc(Cl)c(Cl)c1	IMP-1 inh 5.9
Clc1c(-c2nnc3n2CCC3)sc2ccccc12	none
CCOc1ccccc1NC(=O)C1CCC(=O)N1S(=O)(=O)c1ccc(C)cc1 (stereo unspecified)	none (no result: core dimer inh)
COCCCn1c(C(=O)Nc2ccc3c(c2)OCO3)cc2c(=O)n3ccccc3nc21	none
Cc1ncc([N+](=O)[O-])n1CCOC(=O)c1ccc(Cl)cc1Cl	VIM-2 inh 9.7
COC(=O)c1cc(OC)c(OC)cc1N=CC1=C(O)CC(C)(C)CC1=O	IMP-1 inh 5.1
COc1cc(CC(NC(C)=O)C(=O)NC2CCN(C(=O)Nc3ccccc3C)CC2)cc(OC)c1 (stereo unspecified)	none
C/C(=N\O)C(C)(C)Nc1ccccc1F	none
